Measured values reported in article PMC2175347 (Nucleic Acids Research, 2007).
Several values for one entry are separate records, joined by “and”; a condition that tells them apart may be missing. Equal values may be shown once. Each block holds one molecule with its values, some of them ahead of it. No end group written: not given here.

Key:
G9a [1] = assay: In vitro automethylation assay of G9a; assay type: biochemical, murine; conditions: 100 fold excess cold AdoMet with tritiated AdoMet; Figure 2B lanes 2 versus 3
Method in brief: (§1)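 Automethylation: recombinant murine G9a (full-length or MBP-fused construct lacking the N-terminal 633 aa) incubated with S-adenosyl-L-[methyl-³H]methionine, either alone or, for H3 signal, with recombinant histone H3. Parallel reactions contained excess unlabelled AdoMet as competitor. Reactions run at 25°C for 1 h with 7 µM tritiated AdoMet, resolved on 4–20% SDS-PAGE, Coomassie-stained and fluorographed on film.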

H3 = assay: In vitro methylation of histone H3; assay type: biochemical; conditions: 100 fold excess cold AdoMet with tritiated AdoMet; Figure 2B lanes 4 versus 5
Method in brief: as §1

full-length G9a = assay: In vitro methylation of GST-G9a fusion fragments by G9afl; assay type: biochemical, murine; conditions: for methylation / radioactive incorporation of GST fusion fragment: fluorography and radioactive incorporation of each band, Figure 2D; for methylation of GST fusion by G9afl: tritiated AdoMet, fluorography, Figure 2C
G9afl [2] = target: T1, G9afl (Mus musculus, UniProt Q9Z148); assay: Steady-state kinetics of G9afl on peptides representing ARKT/S motifs; assay type: biochemical, murine; conditions: peptide substrate, enzyme G9afl; for kcat (turnover number) / Km: 25°C, pH 9.0, duplicate
T1 sequence (Q9Z148 1-1263): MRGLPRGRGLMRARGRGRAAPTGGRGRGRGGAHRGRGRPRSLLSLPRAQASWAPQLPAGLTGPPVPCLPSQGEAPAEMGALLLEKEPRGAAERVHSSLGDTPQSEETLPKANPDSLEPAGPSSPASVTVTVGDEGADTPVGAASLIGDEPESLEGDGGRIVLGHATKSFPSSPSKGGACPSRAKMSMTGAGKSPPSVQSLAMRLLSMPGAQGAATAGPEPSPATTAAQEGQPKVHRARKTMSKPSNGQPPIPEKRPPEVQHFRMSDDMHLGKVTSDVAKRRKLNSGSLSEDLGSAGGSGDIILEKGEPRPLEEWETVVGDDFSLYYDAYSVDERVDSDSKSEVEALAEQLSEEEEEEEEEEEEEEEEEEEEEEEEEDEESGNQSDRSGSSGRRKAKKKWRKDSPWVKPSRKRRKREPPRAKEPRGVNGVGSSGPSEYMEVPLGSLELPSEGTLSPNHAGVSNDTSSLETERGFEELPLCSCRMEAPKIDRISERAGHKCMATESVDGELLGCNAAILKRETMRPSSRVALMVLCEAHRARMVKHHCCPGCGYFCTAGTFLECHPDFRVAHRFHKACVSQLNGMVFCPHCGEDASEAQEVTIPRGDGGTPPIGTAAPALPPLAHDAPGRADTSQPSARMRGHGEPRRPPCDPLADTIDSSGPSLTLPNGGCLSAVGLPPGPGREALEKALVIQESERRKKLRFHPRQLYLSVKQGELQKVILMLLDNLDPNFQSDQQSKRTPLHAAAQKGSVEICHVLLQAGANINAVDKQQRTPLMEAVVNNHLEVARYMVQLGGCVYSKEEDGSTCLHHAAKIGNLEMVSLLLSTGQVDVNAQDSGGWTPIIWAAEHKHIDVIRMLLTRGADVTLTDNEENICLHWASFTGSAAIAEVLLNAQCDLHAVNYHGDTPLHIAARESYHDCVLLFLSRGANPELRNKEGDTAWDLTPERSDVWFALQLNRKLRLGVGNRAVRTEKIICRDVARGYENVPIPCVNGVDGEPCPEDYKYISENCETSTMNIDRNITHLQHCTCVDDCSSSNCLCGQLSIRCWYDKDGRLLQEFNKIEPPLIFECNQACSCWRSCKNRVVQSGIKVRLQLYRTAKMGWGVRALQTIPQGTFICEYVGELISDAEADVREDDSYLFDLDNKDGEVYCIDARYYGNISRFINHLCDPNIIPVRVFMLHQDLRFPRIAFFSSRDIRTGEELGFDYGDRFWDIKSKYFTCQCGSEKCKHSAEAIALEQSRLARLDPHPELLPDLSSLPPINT

G9afl [3] = target: T1, G9afl; assay: Methylation of modified H3 peptide substrates by wild-type G9a; assay type: biochemical, murine; conditions: 25 nM G9afl; Figure 4B
G9amut = assay: Methylation of modified H3 peptide substrates by G9amut; assay type: biochemical, murine; conditions: 25 nM G9amut; Figure 4B
G9a [4] = assay: Methyltransferase assay with peptide spanning amino acids 160–175 of G9a; assay type: biochemical, murine; conditions: even after 1 h of incubation; Supplementary Figure 1
Wt-H3 = assay: Steady-state kinetics of G9a enzymes with Wt-H3 peptide; assay type: biochemical; conditions: GST fusion enzymes with Wt-H3, steady-state conditions; Supplementary Figure 2
HP1α = assay: Immunofluorescence co-localization with HP1α in COS-7 cells; assay type: cell-based; conditions: 48 h after transfection, Figure 6

Molecule: C[S+](CC[C@H](N)C(=O)[O-])C[C@H]1O[C@@H](n2cnc3c(N)ncnc32)[C@H](O)[C@@H]1O (stereo partly drawn) [cold AdoMet, S-adenosyl-L-methionine]
autoradiography signal for G9a (G9a [1]): not apparent
autoradiography signal for H3 (H3): not apparent

Molecule: GST-G9a (210–264/K239A) (AQGAATAGPEPSPATTAAQEGQPKVHRARATMSKPSNGQPPIPEKRPPEVQHFRM; also: GST fusion; UniProt Q9Z148 210-264, looked up, variant K239A)
methylation / radioactive incorporation of GST fusion fragment (full-length G9a): impaired

kcat (turnover number) (G9afl [2]): 0.0183 s⁻¹
Molecule: CGQPKVHRARKTMPKSV [G9a]

kcat/Km (G9afl [2]): 172 10^6 × M^−1 h^−1
Km (G9afl [2]): 0.5 ± 0.05 µM
kcat (turnover number) (G9afl [2]): 0.0239 s⁻¹ and 0.0239 ± 0.00056 s⁻¹
Molecule: CADVKVHRARKTMPKSV [EuHMT]

effect of phosphorylated peptide on enzyme (G9afl [3]): inhibited both enzymes
effect of phosphorylated peptide on enzyme (G9amut): inhibited both enzymes
Molecule: CARTKQTARKS(p)TGG [H3S10p]

kcat/Km (G9afl [2]): 140 10^6 × M^−1 h^−1
Km (G9afl [2]): 0.7 ± 0.05 µM
kcat (turnover number) (G9afl [2]): 0.0272 s⁻¹ and 0.0272 ± 0.0011 s⁻¹
Molecule: CPQKKVFKARKTMRVSD [mAM]

Molecule: IVLGHATKSFPSSPSK [G9aK167]
methyl group incorporation to the peptide (G9a [4]): did not observe methyl group incorporation to the peptide

Molecule: GST-G9a (210–246/K243A) (AQGAATAGPEPSPATTAAQEGQPKVHRARKTMSAPSN; also: GST fusion; UniProt Q9Z148 210-246, looked up, variant K243A)
methylation / radioactive incorporation of GST fusion fragment (full-length G9a): decrease in K239 methylation

effect of phosphorylated peptide on enzyme (G9afl [3]): inhibited both enzymes
effect of phosphorylated peptide on enzyme (G9amut): inhibited both enzymes
Molecule: CARTKQTARKST(p)GG [H3T11p]

B1: 264–633: GST fusion containing 264–633 amino acids of G9a (protein, UniProt Q9Z148 264-633, looked up, fragment)
chain: MSDDMHLGKVTSDVAKRRKLNSGSLSEDLGSAGGSGDIILEKGEPRPLEEWETVVGDDFSLYYDAYSVDERVDSDSKSEVEALAEQLSEEEEEEEEEEEEEEEEEEEEEEEEEDEESGNQSDRSGSSGRRKAKKKWRKDSPWVKPSRKRRKREPPRAKEPRGVNGVGSSGPSEYMEVPLGSLELPSEGTLSPNHAGVSNDTSSLETERGFEELPLCSCRMEAPKIDRISERAGHKCMATESVDGELLGCNAAILKRETMRPSSRVALMVLCEAHRARMVKHHCCPGCGYFCTAGTFLECHPDFRVAHRFHKACVSQLNGMVFCPHCGEDASEAQEVTIPRGDGGTPPIGTAAPALPPLAHDAPGRADTSQ
modifications: GST fusion
methylation of GST fusion by G9afl (full-length G9a): did not methylate

B2: 1–117: GST fusion containing 1–117 amino acids of G9a (protein, UniProt Q9Z148 1-117, looked up, fragment)
chain: MRGLPRGRGLMRARGRGRAAPTGGRGRGRGGAHRGRGRPRSLLSLPRAQASWAPQLPAGLTGPPVPCLPSQGEAPAEMGALLLEKEPRGAAERVHSSLGDTPQSEETLPKANPDSLE
modifications: GST fusion
methylation of GST fusion by G9afl (full-length G9a): did not methylate

B3: GST-G9afl (K167A) (protein, UniProt Q9Z148 1-1263, looked up, variant K167A)
chain: MRGLPRGRGLMRARGRGRAAPTGGRGRGRGGAHRGRGRPRSLLSLPRAQASWAPQLPAGLTGPPVPCLPSQGEAPAEMGALLLEKEPRGAAERVHSSLGDTPQSEETLPKANPDSLEPAGPSSPASVTVTVGDEGADTPVGAASLIGDEPESLEGDGGRIVLGHATASFPSSPSKGGACPSRAKMSMTGAGKSPPSVQSLAMRLLSMPGAQGAATAGPEPSPATTAAQEGQPKVHRARKTMSKPSNGQPPIPEKRPPEVQHFRMSDDMHLGKVTSDVAKRRKLNSGSLSEDLGSAGGSGDIILEKGEPRPLEEWETVVGDDFSLYYDAYSVDERVDSDSKSEVEALAEQLSEEEEEEEEEEEEEEEEEEEEEEEEEDEESGNQSDRSGSSGRRKAKKKWRKDSPWVKPSRKRRKREPPRAKEPRGVNGVGSSGPSEYMEVPLGSLELPSEGTLSPNHAGVSNDTSSLETERGFEELPLCSCRMEAPKIDRISERAGHKCMATESVDGELLGCNAAILKRETMRPSSRVALMVLCEAHRARMVKHHCCPGCGYFCTAGTFLECHPDFRVAHRFHKACVSQLNGMVFCPHCGEDASEAQEVTIPRGDGGTPPIGTAAPALPPLAHDAPGRADTSQPSARMRGHGEPRRPPCDPLADTIDSSGPSLTLPNGGCLSAVGLPPGPGREALEKALVIQESERRKKLRFHPRQLYLSVKQGELQKVILMLLDNLDPNFQSDQQSKRTPLHAAAQKGSVEICHVLLQAGANINAVDKQQRTPLMEAVVNNHLEVARYMVQLGGCVYSKEEDGSTCLHHAAKIGNLEMVSLLLSTGQVDVNAQDSGGWTPIIWAAEHKHIDVIRMLLTRGADVTLTDNEENICLHWASFTGSAAIAEVLLNAQCDLHAVNYHGDTPLHIAARESYHDCVLLFLSRGANPELRNKEGDTAWDLTPERSDVWFALQLNRKLRLGVGNRAVRTEKIICRDVARGYENVPIPCVNGVDGEPCPEDYKYISENCETSTMNIDRNITHLQHCTCVDDCSSSNCLCGQLSIRCWYDKDGRLLQEFNKIEPPLIFECNQACSCWRSCKNRVVQSGIKVRLQLYRTAKMGWGVRALQTIPQGTFICEYVGELISDAEADVREDDSYLFDLDNKDGEVYCIDARYYGNISRFINHLCDPNIIPVRVFMLHQDLRFPRIAFFSSRDIRTGEELGFDYGDRFWDIKSKYFTCQCGSEKCKHSAEAIALEQSRLARLDPHPELLPDLSSLPPINT
modifications: full-length GST fusion
kcat (Wt-H3): 0.0183 s⁻¹

B4: GFP-G9amut (protein, UniProt Q9Z148 1-1263, looked up, variant K233A K239A K243A)
chain: MRGLPRGRGLMRARGRGRAAPTGGRGRGRGGAHRGRGRPRSLLSLPRAQASWAPQLPAGLTGPPVPCLPSQGEAPAEMGALLLEKEPRGAAERVHSSLGDTPQSEETLPKANPDSLEPAGPSSPASVTVTVGDEGADTPVGAASLIGDEPESLEGDGGRIVLGHATKSFPSSPSKGGACPSRAKMSMTGAGKSPPSVQSLAMRLLSMPGAQGAATAGPEPSPATTAAQEGQPAVHRARATMSAPSNGQPPIPEKRPPEVQHFRMSDDMHLGKVTSDVAKRRKLNSGSLSEDLGSAGGSGDIILEKGEPRPLEEWETVVGDDFSLYYDAYSVDERVDSDSKSEVEALAEQLSEEEEEEEEEEEEEEEEEEEEEEEEEDEESGNQSDRSGSSGRRKAKKKWRKDSPWVKPSRKRRKREPPRAKEPRGVNGVGSSGPSEYMEVPLGSLELPSEGTLSPNHAGVSNDTSSLETERGFEELPLCSCRMEAPKIDRISERAGHKCMATESVDGELLGCNAAILKRETMRPSSRVALMVLCEAHRARMVKHHCCPGCGYFCTAGTFLECHPDFRVAHRFHKACVSQLNGMVFCPHCGEDASEAQEVTIPRGDGGTPPIGTAAPALPPLAHDAPGRADTSQPSARMRGHGEPRRPPCDPLADTIDSSGPSLTLPNGGCLSAVGLPPGPGREALEKALVIQESERRKKLRFHPRQLYLSVKQGELQKVILMLLDNLDPNFQSDQQSKRTPLHAAAQKGSVEICHVLLQAGANINAVDKQQRTPLMEAVVNNHLEVARYMVQLGGCVYSKEEDGSTCLHHAAKIGNLEMVSLLLSTGQVDVNAQDSGGWTPIIWAAEHKHIDVIRMLLTRGADVTLTDNEENICLHWASFTGSAAIAEVLLNAQCDLHAVNYHGDTPLHIAARESYHDCVLLFLSRGANPELRNKEGDTAWDLTPERSDVWFALQLNRKLRLGVGNRAVRTEKIICRDVARGYENVPIPCVNGVDGEPCPEDYKYISENCETSTMNIDRNITHLQHCTCVDDCSSSNCLCGQLSIRCWYDKDGRLLQEFNKIEPPLIFECNQACSCWRSCKNRVVQSGIKVRLQLYRTAKMGWGVRALQTIPQGTFICEYVGELISDAEADVREDDSYLFDLDNKDGEVYCIDARYYGNISRFINHLCDPNIIPVRVFMLHQDLRFPRIAFFSSRDIRTGEELGFDYGDRFWDIKSKYFTCQCGSEKCKHSAEAIALEQSRLARLDPHPELLPDLSSLPPINT
modifications: full-length GFP fusion
co-localization with HP1α (HP1α): did not co-localize with HP1α
